HTRA1 inh – HTRA1 serine protease inhibitors, primary screen, biochemical, fluorescence polarization, HTS; recombinant HTRA1, FP-rhodamine activity-based probe; inhibition, % at 5.96 µM; 340,000 tested, 0.5% active; in the data active = inhibition above about 36%
LEDGF integ inh – blockers of LEDGF/p75-dependent integrase strand transfer – biochemical, TR-FRET, high throughput, primary screen; HIV-1 integrase (with human LEDGF/p75); TR-FRET IN-LEDGF/p75 DNA integration, Eu/Cy5; inhibition, % at 3.7 µM; 370,000 tested, 0.64% active;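 active = inhibition above the screen-wide mean plus 3 SD, cut at about 13% in these data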;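 note: signal is the Cy5 over europium emission ratio at 671 and 618 nm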
mABHD4 FP – ABHD4 inhibitors, primary screen, biochemical, fluorescence polarization, mouse | inhibition, % at 8.92 µM | purified mABHD4, FP-Rh probe fluorescence polarization | 370,000 tested, 0.54% active | AID 720543, 2013 | (Lyso)-N-acylphosphatidylethanolamine lipase (Mus musculus), Q8VD66;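 active = inhibition exceeding the mean over every tested compound plus 3 SD, cut at about 30% in these data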
Target sequence (Q8VD66 whole entry, looked up): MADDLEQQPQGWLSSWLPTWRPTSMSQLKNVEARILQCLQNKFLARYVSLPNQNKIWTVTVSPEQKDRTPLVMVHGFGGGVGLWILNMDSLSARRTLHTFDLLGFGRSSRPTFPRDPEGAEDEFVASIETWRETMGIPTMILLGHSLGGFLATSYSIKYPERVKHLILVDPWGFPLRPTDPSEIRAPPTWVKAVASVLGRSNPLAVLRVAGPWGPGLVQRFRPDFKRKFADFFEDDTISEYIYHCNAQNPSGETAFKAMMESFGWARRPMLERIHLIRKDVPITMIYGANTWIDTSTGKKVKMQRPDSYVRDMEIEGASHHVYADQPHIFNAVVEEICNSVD
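Test system: mouse ABHD4 enzyme, wild type. Reagent: FP-Rh fluorescent activity-based probe, added after compound pre-incubation. Timing: pre-incubation 45 min, probe exposure 60 min, at 25 °C. Technique: FP readout, ex 525 nm / em 598 nm. Benchmarks: high control S159A mutant with DMSO, low control median of compound wells.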
TCR-CD3 inh – inhibitors of human TCR-CD3 interaction, primary screen, biochemical, fluorescence, TAMRA-labeled TCR probe; inhibition, % at 9.4 µM; T-cell receptor (TCR); 360,000 tested, 0.37% active; in the data active = inhibition above about 19%;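 note: recombinant mutant TCR 2C K166C tagged with TAMRA read by polarization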
TDP2 inh – human TDP2 enzyme inhibitors, primary screen, biochemical, epi absorbance, recombinant enzyme | T5PNP hydrolysis, p-nitrophenol absorbance 415 nm | inhibition, % at 12.8 µM | 370,000 tested, 0.34% active | AID 720702, 2013;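 active = inhibition above the mean of all tested compounds plus 3 SD, set per campaign, cut at about 25% in these data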
Target sequence (O95551 whole entry, looked up): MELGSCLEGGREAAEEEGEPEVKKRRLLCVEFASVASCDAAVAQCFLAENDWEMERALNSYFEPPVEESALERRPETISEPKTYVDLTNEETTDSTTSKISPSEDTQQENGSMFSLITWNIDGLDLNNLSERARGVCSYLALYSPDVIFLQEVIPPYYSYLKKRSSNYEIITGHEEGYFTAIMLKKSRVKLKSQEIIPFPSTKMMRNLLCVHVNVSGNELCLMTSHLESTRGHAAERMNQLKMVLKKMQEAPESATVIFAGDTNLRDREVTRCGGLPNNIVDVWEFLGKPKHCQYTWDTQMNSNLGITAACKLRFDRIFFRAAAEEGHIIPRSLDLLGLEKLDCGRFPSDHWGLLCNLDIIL
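System – recombinant human TDP2 · Quantity – TDP2 enzyme at 120 nM final · Doses – single concentration, 12.8 µM nominal, with 1% DMSO · Incubation – 2 h at 37 °C · Measured by – epi absorbance of p-nitrophenol freed from T5PNP by hydrolysis · Read-out – % inhibition relative to enzyme-containing and enzyme-free wells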
SIAE primary – human SIAE inhibitors, primary screen, biochemical, fluorescence polarization, FP-Rh probe, 1536-well HTS; Sialate O-acetylesterase (Homo sapiens), Q9HAT2; SIAE FP-Rh probe binding; inhibition, % at 9.66 µM; 370,000 tested, 0.69% active;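 active = inhibition above a cutoff: mean of compounds within the control limits plus 3 SD of those, cut at about 17% in these data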
HTRA1 conf – HTRA1 protease inhibitors, retest, confirmation, biochemical, fluorescence polarization. shares compounds with HTRA1 inh. recombinant HTRA1, FP-rhodamine activity-based probe. inhibition, % at 5.96 µM. 1,600 tested, 66% active. AID 540248, 2011;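 active = mean inhibition over three repeats above a set limit taken from the earlier primary screen, cut at about 37% in these data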;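 note: inhibitors block probe binding so polarization drops and inhibition rises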
Of the large screens only hits and unclear results are named; the others gave an inactive call (follow-up assays come after a bar, where shown). Sampled rows, rich in hits. Any-hit rate of the full collection: about 2.2%.

Cc1c2cc[n+](CCN3CCCCC3)cc2c(C)c2c1[nH]c1ccc(O)cc12	HTRA1 inh 41 (no result: LEDGF integ inh, mABHD4 FP, TCR-CD3 inh, TDP2 inh, SIAE primary) | HTRA1 conf 55
C[C@@H]1CN([C@H](C)CO)C(=O)CCCn2cc(nn2)CO[C@H]1CN(C)S(=O)(=O)c1ccc(Cl)cc1	none (no result: HTRA1 inh)
O=Nc1ccc(O)c2ncccc12	none
CCCCCCSc1cccc(-c2nc3ccc(C)cn3c2NC2CCCCC2)c1	none
COC(=O)C(CC(C)C)N(Cc1ccc(Br)cc1)S(=O)(=O)CCl (configuration not stated)	none (no result: HTRA1 inh)
CCCC(=O)NC(c1ccccc1Cl)c1ccc2cccnc2c1O (configuration not stated)	HTRA1 inh 37.8 | HTRA1 conf 39.8
CCC(=O)NC(c1cc(Cl)c2cccnc2c1O)C1CC1 (configuration not stated)	HTRA1 inh 39 | HTRA1 conf 51
CN(C)c1ccc(NC(=O)c2cccc(C(=O)Nc3ccc(N(C)C)cc3)n2)cc1	HTRA1 inh 44 | HTRA1 conf 65
COc1ccc(/C=N/Nc2nonc2N)cc1OC	none
CC(C)C(=O)NC(c1ccc(Cl)cc1Cl)c1ccc2cccnc2c1O (configuration not stated)	HTRA1 inh 48.7 | HTRA1 conf 46.8
O=C(NCc1ccccc1)Nc1ccccc1C(=O)N1CCCC1	none (no result: HTRA1 inh, TCR-CD3 inh)
Cc1ccccc1N=Nc1ccc(O)c2ncccc12	HTRA1 inh 37 | HTRA1 conf 65
Cc1ccc2nc(-c3ccccn3)c(NC3CCCC3)n2c1	HTRA1 inh 37.8 | HTRA1 conf 37.9
c1ccc(-c2cccc3[nH]cc(-c4ccccc4)c23)cc1	none (no result: HTRA1 inh, TCR-CD3 inh)
C(=Nc1cccc2c(N=Cc3ccco3)cccc12)c1ccco1	HTRA1 inh 39 (no result: LEDGF integ inh, mABHD4 FP, TCR-CD3 inh, TDP2 inh, SIAE primary) | HTRA1 conf inactive
CCCCCCCCN1C(=O)[C@@H](CC(=O)NCc2cccc3ccccc23)C[C@@]2(C(=O)OC)C1=C[C@H](C(C)(C)C)O[C@@H]2C	none (no result: HTRA1 inh)
CC[n+]1ccc(C)c2cc(SC(F)(F)F)ccc21	HTRA1 inh 36 (no result: LEDGF integ inh, mABHD4 FP, TCR-CD3 inh, TDP2 inh, SIAE primary) | HTRA1 conf inactive
CCCC(=O)NC(c1ccc(C(C)C)cc1)c1ccc2cccnc2c1O (configuration not stated)	HTRA1 inh 52.0 | HTRA1 conf 54.3
O=C(CN1CCN(S(=O)(=O)c2ccc(Br)cc2)CC1)c1ccc(O)c(O)c1	HTRA1 inh 37, LEDGF integ inh 42 | HTRA1 conf 39
COc1cccc2cc3c(nc12)C[C@@H]1CCCC(=O)N2CCC[C@@]12C3	none (no result: HTRA1 inh, TCR-CD3 inh)
CCC(=O)NC(c1ccc(C)cc1)c1ccc2cccnc2c1O (configuration not stated)	HTRA1 inh 64.4 | HTRA1 conf 75.7
CC(C)C(C(=O)O)N1C(=O)C2C3CCC(C3)C2C1=O (configuration not stated)	none
COc1cccc(-c2cc(CNC(=O)[C@H]3O[C@@H](n4ccc(N)nc4=O)[C@H](O)[C@@H]3O)no2)c1	none (no result: HTRA1 inh)
O=C(O)c1ccccc1-c1ccc(/C=C/c2cc(C(F)(F)F)[nH]c(=O)n2)o1	none
Cc1ccc(/C=C/C(=O)c2ccccc(=O)c2O)cc1C	HTRA1 inh 36.9 | HTRA1 conf 44.2
Cn1[nH]cc(C=NC(N)=O)c1=O	HTRA1 inh 47 | HTRA1 conf inactive
CCOC(=O)C(=O)Nc1cc(C)on1	TDP2 inh 45
CCC[n+]1c(C)sc2c3c(ccc21)CCCC3	HTRA1 inh 45.7 (no result: LEDGF integ inh, mABHD4 FP, TCR-CD3 inh, TDP2 inh, SIAE primary) | HTRA1 conf 49.9
CN1C(C(=O)NCc2cccc(C(F)(F)F)c2)CC2Cn3c(nc4cc5ccccc5cc43)C21 (configuration not stated)	none
COc1ccc(N=Nc2ccc(O)c3ncccc23)cc1	HTRA1 inh 44 | HTRA1 conf 63
O=S(=O)(O)c1cccc2c(N=Nc3ccc(O)c4ncccc34)cccc12	HTRA1 inh 71 (no result: LEDGF integ inh, mABHD4 FP, TCR-CD3 inh, TDP2 inh, SIAE primary) | HTRA1 conf 75
COc1ccc(NC(=O)N(C)C[C@H]2OCCCC[C@H](C)Oc3ccc(NC(=O)Nc4cccc5ccccc45)cc3C(=O)N([C@@H](C)CO)C[C@H]2C)cc1	none (no result: HTRA1 inh)
Nc1ccn(C[C@@H](CO)OCP(=O)(O)O)c(=O)n1	none (no result: HTRA1 inh, TCR-CD3 inh)
CC(C)c1ccc2c(c1)C1(NN=C(c3ccccc3)S1)C(=O)N2 (configuration not stated)	HTRA1 inh 46 | HTRA1 conf 66
CCn1c(CSc2nnc3ccccn23)nc2cc(C(=O)O)ccc21	HTRA1 inh 37, mABHD4 FP 40, TCR-CD3 inh 67, SIAE primary 54 | HTRA1 conf 79
O=C(C#Cc1ccccc1)Nc1ccccc1F	none
O=C1C=C(N2CCN(c3ccccn3)CC2)C(=O)c2c(O)ccc(O)c21	HTRA1 inh 38.0 | HTRA1 conf 49.5
C/C(CC(=O)Nc1ccc2ccccc2c1)=N\NC(=O)c1ccc(O)c(O)c1	HTRA1 inh 69 | HTRA1 conf 84
Cc1ccc(-c2nc3ncccn3c2N)cc1	none (no result: HTRA1 inh)
Cc1cc(C(=O)COc2ccccc2C(N)=O)c(C)n1C	none
CCN(CC)c1ccc(/C=N/N2CCN(Cc3ccc(C)cc3)CC2)c(O)c1	none (no result: LEDGF integ inh, mABHD4 FP, TCR-CD3 inh, TDP2 inh, SIAE primary)
CCN(C)c1cc2c(c3c1ccn3C)C1CCC2C1 (configuration not stated)	none (no result: HTRA1 inh)
CC1(c2nnnn2-c2ccc3c(c2)OCCO3)CSCC(=O)N1CCc1c[nH]c2ccccc12 (configuration not stated)	none (no result: HTRA1 inh, TCR-CD3 inh)
COc1cc(/C=C/C(=O)NCC(=O)N2CCC(N(C)CCN3CCOCC3)CC2)ccc1OC(C)C	HTRA1 inh 37 | HTRA1 conf inactive
Nc1ccc(N)c(C(=O)O)c1	HTRA1 inh 54 (no result: LEDGF integ inh, mABHD4 FP, TCR-CD3 inh, TDP2 inh, SIAE primary)
Cc1c(/C=N/NC(N)=O)c2ccccn2c1C(=O)c1ccc(F)cc1	none
CCCC(=O)NC(c1ccc(N(C)C)cc1)c1ccc2cccnc2c1O (configuration not stated)	none
COc1cc(C)c2sc3ccccc3c(=O)c2c1NCCN(C)C	HTRA1 inh 36 | HTRA1 conf 44
COc1ccc(C=CC(=O)c2ccc(OC)c(OC)c2O)cc1OC	none

Screening data (PubChem)
